Measurements taken from ChEMBL document CHEMBL1649308, “Affinity of the new cephalosporin CXA-101 to penicillin-binding proteins of Pseudomonas aeruginosa” (Antimicrob Agents Chemother, 2010).
Values after ≈ are worked out from the molar mass of the structure shown. Active and inactive are the calls of the source. The rule behind the calls is not given here.

How the values were obtained:
Pseudomonas aeruginosa [1] = experiment: Induction of ampC mRNA expression in Pseudomonas aeruginosa PAO1 at 50 ug/ml relative to untreated control; format: functional
Method in brief: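 The inducer was given at 50 μg/ml for 3 h, with an untreated comparison. RNA from log-phase LB cultures was DNase-treated, and ampC expression was quantified by real-time RT-PCR normalized to rpsL. Values are the mean of at least three independent duplicate experiments.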

Pseudomonas aeruginosa [2] = experiment: Induction of ampC mRNA expression in Pseudomonas aeruginosa PAO1 at 0.25 X MIC relative to untreated control; format: functional
Method in brief: (§1)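 Cells were exposed for 3 h to subinhibitory drug (1/2 or 1/4 MIC), alongside untreated cells. RNA was taken from log-phase LB cultures and DNase-treated (2 U, 30 min, 37°C). ampC mRNA was measured by real-time RT-PCR and normalized to rpsL. Values are the mean relative expression from at least three independent duplicate experiments.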

[3] = Inhibition of Pseudomonas aeruginosa PAO1 PBP1b by SDS-PAGE
Method in brief: (§2)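 Membranes were prepared from late-log (OD600 1) LB cultures by sonication and two rounds of 150,000 × g ultracentrifugation in 20 mM KH2PO4-140 mM NaCl, pH 7.5. Membranes were preincubated 30 min at 37°C with drug (0.0156–2 μg/ml), then labeled with 25 μM Bocillin FL. Samples were run on SDS-PAGE and read by fluorescence (ex 488/em 530 nm). IC50 values come from triplicate experiments.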

[4] = Inhibition of Pseudomonas aeruginosa PAO1 PBP5/6 by SDS-PAGE; method in brief: as §2
Pseudomonas aeruginosa [5] = experiment: Antimicrobial activity against Pseudomonas aeruginosa PAO1 by broth microdilution method; format: functional
Method in brief: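 MICs against strain PAO1 by standard CLSI broth microdilution (M100-S18).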

Pseudomonas aeruginosa [6] = experiment: Bactericidal activity against Pseudomonas aeruginosa PAO1 assessed as reduction in viable bacterial count at 2 X MIC after 8 hrs by time-kill analysis; format: functional
Method in brief: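 PAO1 grown overnight in Mueller-Hinton broth, diluted 1/100 and grown at 37°C, 180 rpm to mid-log phase (OD600 0.2). Then inoculated into MHB with 0, 0.5×, 1×, 2× or 4× MIC to an initial OD600 of 0.01 (ca. 10^7 CFU/ml). Viable counts taken by plating serial dilutions on MH agar over 8 h. Triplicate experiments, mean ± SD.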

[7] = Inhibition of Pseudomonas aeruginosa PAO1 PBP2 by SDS-PAGE; method in brief: as §2
Pseudomonas aeruginosa [8] = experiment: Antimicrobial activity against Pseudomonas aeruginosa PAO1 at 4 X MIC after 8 hrs by Live/dead cell viability assay; format: functional, organism-based
[9] = Inhibition of Pseudomonas aeruginosa PAO1 PBP1c by SDS-PAGE; method in brief: as §2
[10] = Inhibition of Pseudomonas aeruginosa PAO1 PBP4 by SDS-PAGE; method in brief: as §2
Pseudomonas aeruginosa [11] = experiment: Induction of ampC mRNA expression in Pseudomonas aeruginosa PAO1 at 0.5 X MIC relative to untreated control; format: functional; method in brief: as §1
[12] = Inhibition of Pseudomonas aeruginosa PAO1 PBP3 by SDS-PAGE; method in brief: as §2
Pseudomonas aeruginosa [13] = experiment: Antimicrobial activity against Pseudomonas aeruginosa PAO1 assessed as appearance of long filaments at 0.5 X MIC after 2 hrs by Live/dead cell viability assay; format: functional, organism-based
Pseudomonas aeruginosa [14] = experiment: Bactericidal activity against Pseudomonas aeruginosa PAO1 assessed as reduction in viable bacterial count at MIC after 8 hrs by time-kill analysis; format: functional
Method in brief: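 Overnight MHB cultures were diluted 1/100 and grown at 37°C, 180 rpm to OD600 0.2. Flasks of MHB with 0, 0.5×, 1×, 2× or 4× MIC were inoculated to OD600 0.01 (ca. 10^7 CFU/ml). Viable counts were followed over 8 h by plating serial dilutions on MH agar, with OD600 also read. Values are the mean ± SD of triplicate runs.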

Row | SMILES | fold change (FC) (Pseudomonas aeruginosa [1]) | fold change (FC) (Pseudomonas aeruginosa [2]) | IC50 [3] | IC50 [4] | MIC (Pseudomonas aeruginosa [5]) | Activity (Pseudomonas aeruginosa [6]) | IC50 [7] | Activity (Pseudomonas aeruginosa [8]) | IC50 [9] | IC50 [10] | fold change (FC) (Pseudomonas aeruginosa [11]) | IC50 [12] | Activity (Pseudomonas aeruginosa [13]) | fold change (FC) (Pseudomonas aeruginosa [14])
1 | CO[C@@]1(NC(=O)Cc2cccs2)C(=O)N2C(C(=O)O)=C(COC(N)=O)CS[C@@H]21 [CEFOXITIN] | 50 |  |  |  |  |  |  |  |  |  |  |  |  | 
2 | CC(C)(O/N=C(\C(=O)N[C@@H]1C(=O)N2C(C(=O)[O-])=C(C[n+]3ccccc3)CS[C@H]12)c1csc(N)n1)C(=O)O [CEFTAZIDIME] |  | 1.2 | 0.12 µg/mL (≈ 0.22 µM) | > 2 µg/mL | 1 µg/mL (≈ 1.83 µM) | >3 | > 2 µg/mL | Active | > 2 µg/mL | 1.23 µg/mL (≈ 2.25 µM) | 1.2 | 0.04 µg/mL (≈ 0.0732 µM) | Active | 
3 | Cn1c(N)c(NC(=O)NCCN)c[n+]1CC1=C(C(=O)O)N2C(=O)[C@@H](NC(=O)/C(=N\OC(C)(C)C(=O)[O-])c3nsc(N)n3)[C@H]2SC1 [CEFTOLOZANE] |  | 1.6 | 0.07 µg/mL (≈ 0.105 µM) | > 2 µg/mL | 0.5 µg/mL (≈ 0.75 µM) |  | 1.36 µg/mL (≈ 2.04 µM) | Active | 0.64 µg/mL (≈ 0.96 µM) | 0.29 µg/mL (≈ 0.435 µM) | 1.3 | 0.02 µg/mL (≈ 0.03 µM) | Active | >3
4 | C[C@@H](O)[C@H]1C(=O)N2C(C(=O)O)=C(SCCNC=N)C[C@H]12 [IMIPENEM ANHYDROUS] |  | 193.2 | 0.13 µg/mL (≈ 0.434 µM) | 0.2 µg/mL (≈ 0.668 µM) | 1 µg/mL (≈ 3.34 µM) |  | 0.08 µg/mL (≈ 0.267 µM) | Active | 0.08 µg/mL (≈ 0.267 µM) | 0.02 µg/mL (≈ 0.0668 µM) | 269.5 | 0.12 µg/mL (≈ 0.401 µM) | Active | 
